Source: PubChem BioAssay (several laboratories)
Hits are enriched below; roughly 2.9% of the tested compounds scored in any of these assays.
proKLK7 act – activators of human kallikrein-7 zymogen. P49862. purified proKLK7, EDANS-DABCYL substrate fluorescence; 100% is mature enzyme control, 0% vehicle. activation, % at 7 µM. 370,000 compounds, 0.9% hits. AID 652039;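 active means activation above the mean of all tested compounds plus 3 SD, computed per campaign excluding outliers beyond control limits, cut at about 13% in these data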
Target sequence (P49862 whole entry, looked up): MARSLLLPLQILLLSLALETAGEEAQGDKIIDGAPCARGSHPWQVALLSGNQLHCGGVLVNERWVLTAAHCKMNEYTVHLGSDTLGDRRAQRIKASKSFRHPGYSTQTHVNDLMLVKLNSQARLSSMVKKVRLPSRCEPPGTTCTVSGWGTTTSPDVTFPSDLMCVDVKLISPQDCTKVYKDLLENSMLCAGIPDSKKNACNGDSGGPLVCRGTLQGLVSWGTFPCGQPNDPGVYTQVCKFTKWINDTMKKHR
DDE Tn6 FP inh – disrupts Tn6 cyclic peptide binding to fibrin D-Dimer-E complex; 370,000 compounds, 0.21% hits; AID 720509; inhibition, % at 8.3 µM; Fibrin DD(E) TRITC-Tn6 fluorescence polarization displacement;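 active means inhibition above a per-campaign cutoff: mean of compounds within control limits plus 3 SD, cut at about 15% in these data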
DDE Tn7 FP inh – inhibitors of Tn7 peptide binding to human fibrin DD(E); AID 720508; 370,000 compounds, 0.13% hits; FP displacement of FITC-Tn7 peptide from fibrin DD(E); 0% = median of compound wells per plate; inhibition, % at 8.3 µM; P02675;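 active means inhibition above the mean of compounds falling within the control limits plus 3 SD of them, cut at about 14% in these data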
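Assay system: Fibrin-DD(E) protein isolated from polymerized human fibrin clots; read-out basis: percent inhibition; medium: Tris/NaCl/CaCl2 buffer, pH 7.8; signal: FP measurement; incubation: 10 min plus 3 h, room temperature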
CRFR2-BP ag – agonists of human CRF-binding protein/CRF-R2 receptor complex. HEK293 CRF-R2/CRF-BP, calcium dye fluorescence (FLIPR); percent of saturating CRF peptide response. activation, % at 13.2 µM. 350,000 compounds, 0.46% hits. AID 588473;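 active means activation of at least 50%, plus an integration ratio under a set limit after plate pattern correction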
CRFBP-R2 block – CRF-BP/CRF-R2 complex antagonism; HEK293 CRF-R2/CRF-BP, CRF-induced calcium fluorescence; inhibition, % at 11.8 µM; 350,000 compounds, 0.59% hits; AID 588475;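 active means inhibition of the ligand-induced calcium signal above about 50% at the single tested concentration, limit read from the data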
NRP1-CendR mod – NRP-1/CendR interaction modulation; 360,000 compounds, 0.85% hits; O14786; inhibition, % at 25 µM; AID 602438; FAM-RPARPAR peptide binding to NRP-1, fluorescence polarization;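 active means inhibition or corrected inhibition above about 18%, plus a signal ratio from 0.5 to 1.5, limit read from the data, passing the limit was not always enough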
proKLK7 act conf – proKLK7 activation, confirmation; shares compounds with proKLK7 act; AID 686949; purified proKLK7, EDANS-DABCYL substrate fluorescence; scaled: vehicle 0, mature enzyme 100; 3,200 compounds, 68% hits; activation, % at 7 µM;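 active means activation, as change over the incubation, above the mean of all tested compounds plus 3 SD, cut at about 13% in these data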
EDANS-DABCYL int – counter-screen for kallikrein-7 activators: EDANS-DABCYL optical interference. shares compounds with proKLK7 act. EDANS-DABCYL substrate fluorescence interference, no enzyme, 4 h; solvent 0%, active enzyme control 100%. activation, % at 7 µM. 3,200 compounds, 80% hits. AID 686952;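 active means activation above the all-compound mean plus 3 SD, ignoring values outside control-based bounds, cut at about 4.8% in these data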;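 further: value is the 4 h activation minus the activation read at time zero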
Numbers stand for hits; . = inactive; / = no result given.

SMILES | proKLK7 act | DDE Tn6 FP inh | DDE Tn7 FP inh | CRFR2-BP ag | CRFBP-R2 block | NRP1-CendR mod | proKLK7 act conf | EDANS-DABCYL int
CCOC(=O)N1CCN(S(=O)(=O)c2ccc(OCC)cc2)CC1 | . | . | . | . | . | . | / | /
Cc1nc(SCC(=O)CC(=O)OC(C)C)c(C#N)c(C)c1C | 40 | . | . | . | . | . | 63 | 57
CCN1CCCC1CN=Cc1c(O)n(-c2ccccc2)c(=O)c2ccccc12 (stereo not drawn) | 16 | . | . | . | . | . | 16 | 18
COc1ccc(CC(=O)N2CCN(c3ccccc3F)CC2)cc1OC | . | . | . | . | . | . | / | /
O=[N+]([O-])c1ccccc1/C=C/C1Nc2cccc3cccc(c23)N1 | . | . | . | / | / | / | / | /
Cc1ccc(NC(=O)c2cccc3c2-c2ccccc2C3=O)c(C)c1 | . | . | . | / | / | / | / | /
CC1CCCN(CCCNC(=O)c2coc3nc4ccccc4nc23)C1 (stereo not drawn) | 30 | . | . | . | . | . | 50 | 76
CSc1ccc(-c2cc(=O)c3ccccc3o2)cc1 | 65.6 | . | . | . | . | . | 67.6 | 75.9
CC(C)CN(CC(C)C)C(=O)c1cc2c(=O)n3ccccc3nc2s1 | 22 | . | . | . | . | . | . | .
CCOc1ccc2[nH]c(C)cc(=O)c2c1 | . | . | . | . | . | . | / | /
Cc1ccc(/C(=N\O)c2oc3c(C)c4oc(=O)cc(C)c4cc3c2C)cc1 | . | . | . | . | . | . | / | /
Cc1ccc(C(=O)N/C(=C/c2ccc(C(C)C)cc2)C(=O)NCCCN2CCOCC2)cc1 | . | . | . | . | . | . | / | /
COc1ccc(CCn2c(=N)c(C(=O)NCC3CCCO3)cc3c(=O)n4ccccc4nc32)cc1 (stereo not drawn) | . | . | . | . | . | . | / | /
CC1CN(Cc2c(O)ccc3c(=O)c(-c4ccccc4Cl)coc23)CC(C)O1 (stereo not drawn) | 89.7 | . | . | . | . | . | 26.1 | 29.6
Cc1ccc(N=Cc2c(O)c3ccccc3n(C)c2=O)cc1 | 29.2 | . | . | . | . | . | . | .
CC(=O)Oc1ccc2c(=O)c(-c3ccccc3)c(C)oc2c1 | 121.2 | . | . | . | . | . | 446.2 | 384.3
COc1cc([C@@H]2[C@H]3CN(C)CC=C3C(C#N)=C(N)C2(C#N)C#N)cc2c1OCO2 | . | . | . | . | . | . | / | /
COc1cc(/C=C/c2c([N+](=O)[O-])c(=O)n(C)c(=O)n2C)cc(OC)c1OC | . | . | . | . | . | . | / | /
C[C@H](O)[C@@H]1CN2CCc3c([nH]c4c(-c5ccccc5)cccc34)[C@@H]2C[C@@H]1N(C)C(=S)Nc1ccc(C#N)cc1 | . | . | . | / | / | / | / | /
COCCCn1c(C(=O)N2CCOCC2)cc2c(=O)n3ccccc3nc21 | 46.8 | . | . | . | . | . | 72.4 | 80.1
O=C(NCCCN1CCc2ccccc2C1)Nc1ccc(Br)cc1 | . | . | . | . | . | . | / | /
COc1ccc(-c2cn3cc(C)ccc3n2)cc1OC | 13 | . | . | . | . | . | . | 13
CCOC(=S)SCC(=O)N1CCc2cc(OC)c(OC)cc2C1C1C(=O)CC(C)(C)CC1=O (stereo not drawn) | 26 | . | . | . | . | . | . | .
CNC(C)C#Cc1ccc2oc3cccc(OC)c3c(=O)c2c1 (stereo not drawn) | 34.1 | . | . | . | . | . | . | 12.1
O=C1c2ccccc2NC(c2ccccc2)N1CCCN1CCOCC1 (stereo not drawn) | 14.7 | . | . | . | . | . | . | 10.4
SMILES | proKLK7 act | DDE Tn6 FP inh | DDE Tn7 FP inh | CRFR2-BP ag | CRFBP-R2 block | NRP1-CendR mod | proKLK7 act conf | EDANS-DABCYL int
Cc1ccc(NC(=O)c2nc[nH]c2C(=O)N2CCN(C(=O)OC(C)(C)C)CC2)cc1 | . | . | . | . | . | . | / | /
Cc1ccc(-c2csc3nc4ccc(C(=O)NCCO)cc4c(=O)n23)cc1 | 15.8 | . | . | . | . | . | . | .
CN(C(=O)COc1ccccc1)c1nnc(-c2cccnc2)s1 | . | . | . | . | . | . | / | /
C=CCc1c(C)[nH]c2c(OC)cccc2c1=S | 29.0 | . | . | . | . | . | 13.1 | 17.5
Cc1oc2c(CN3CCCC3)c(O)ccc2c(=O)c1-c1ccc(Cl)cc1 | 27.2 | . | . | . | . | . | 39.8 | 49.6
O=C(COC(=O)c1c[nH]c(=O)[nH]c1=O)Nc1ccccc1F | . | . | . | . | . | . | / | /
CC(C)NC(=O)N[C@H]1C[C@@H]2O[C@H](CO)CC[C@@H]2O[C@@H]1CCc1ccc(-c2ccc(F)cc2)cc1 | . | . | . | / | / | / | / | /
Cc1sc(-c2ccncc2)nc1OC(=O)c1ccccc1 | 19 | . | . | . | . | . | 34 | 29
CCC(=O)Oc1ccc2c(C)cc(=O)oc2c1C | 421.5 | . | . | . | . | . | 697.2 | 674.8
CCN(C)C(=O)CN1C(=O)C2CCCCN2C(=O)c2ccccc21 (stereo not drawn) | . | . | . | / | / | / | / | /
COc1ccc(-c2[nH]nc3oc(=O)cc(C)c23)cc1 | 12.9 | . | . | . | . | . | 14.8 | 21.3
CCOC(=O)c1c(-c2ccccc2)oc2ccc(OCC(=O)NNC(=O)CCCC(=O)O)cc12 | 13.2 | . | . | . | . | . | . | .
COc1ccc(-c2ncccc2OC(=O)C23CC4CC(CC(C4)C2)C3)cc1OC | 18 | . | . | . | . | . | . | 8.2
C=CCNC(=S)NNC(=O)c1cccn(Cc2ccc(Cl)c(Cl)c2)c1=O | 22 | . | . | . | . | . | 33 | 36
CCC(c1nnnn1-c1ccc(OC)cc1)N1CCN(C/C=C/c2ccccc2)CC1 (stereo not drawn) | . | . | . | / | / | . | / | /
COc1ccc2c(CN3CCCCC3)cc(=O)oc2c1 | 22.8 | . | . | / | / | . | . | .
CCc1cc(=O)oc2c3c(cc(OCC(=O)NCCCC(=O)O)c12)OC(C)(C)CC3 | 28.8 | . | . | . | . | . | 65.3 | 65.5
O=C(OCn1nnc2ccccc2c1=O)c1ccc(O)cc1 | . | . | . | . | . | . | / | /
